Measurements: ChEMBL document CHEMBL1125197, “Studies on uricosuric diuretics. 4. Three-dimensional structure-activity relationships and receptor mapping of (aryloxy)acetic acid diuretics” (1991)

test system: Rattus norvegicus; assay: Diuretic activity after peroral administration of 100 mg/Kg in rats; assay type: functional, Urine
Method in brief: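 Seven-week-old Wistar–Imamichi rats, fasted 24 h, in groups of five matched for urine output; forced urination before dosing. Oral dose of 100 mg/kg, suspended in physiological saline with 3% gum arabic at 25 mL/kg. Controls received vehicle alone. Animals kept fasted in separate metabolic cages, with urine collected for 6 h. Urine volume expressed as % of control (100%).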

Going from `O=C(O)C1Cc2c(c(Cl)cc3c(-c4ccccc4)noc23)O1` (stereo not drawn) to `O=C(O)C1Cc2cc3c(-c4ccccc4)noc3c(Cl)c2O1` (stereo not drawn), the Relative activity rises from 120% to 300%.

First: O=C(O)C1Cc2cc3c(=O)c4ccccc4oc3c(Cl)c2O1 (stereo not drawn)
Second: O=C(O)C1Cc2c(c(Cl)cc3c(=O)c4ccccc4oc23)O1 (stereo not drawn)
The Relative activity of the first is lower: 200% for the first, 300% for the second.

First: O=C(O)C1Cc2cc(-c3noc4ccccc34)c(Cl)c(Cl)c2O1 (stereo not drawn)
Second: O=C(O)C1Cc2c(c(Cl)c(Cl)c3nc(-c4ccccc4)oc23)O1 (stereo not drawn)
The Relative activity of the first is lower: 300% for the first, 450% for the second.

Compared with `O=C(O)COc1ccc2c(-c3ccccc3F)noc2c1Cl`, `O=C(O)COc1cc2c(=O)c3ccccc3oc2cc1Cl` is lower in Relative activity: 250% for the first, 200% for the second.

Going from `CC1(c2ccccc2)Cc2cc(OCC(=O)O)c(Cl)c(Cl)c2C1=O` (racemic) [INDACRINONE] to `C[C@@]1(c2ccccc2)Cc2cc(OCC(=O)O)c(Cl)c(Cl)c2C1=O`, the Relative activity falls from 300% to 200%.

Compared with `O=C(O)C1Oc2cc3c(-c4ccccc4)noc3c(Cl)c2O1` (stereo not drawn), `O=C(O)C1Oc2c(Cl)cc3c(-c4ccccc4)noc3c2O1` (stereo not drawn) is lower in Relative activity: 450% for the first, 160% for the second.

Compared with `O=C(c1cccs1)c1cc2c(c(Cl)c1Cl)OC(C(=O)O)C2` (racemic), `O=C(c1cccs1)c1cc2c(c(Cl)c1Cl)O[C@H](C(=O)O)C2` is higher in Relative activity: 350% for the first, 400% for the second.

Going from `O=C(O)COc1cc2oc3ccccc3c(=O)c2cc1Cl` to `C[C@]1(c2ccccc2)Cc2cc(OCC(=O)O)c(Cl)c(Cl)c2C1=O`, the Relative activity rises from 200% to 350%.

`O=C(O)COc1ccc(C(=O)c2cccs2)c(Cl)c1Cl` [TICRYNAFEN] showed a Relative activity of 160%.

`O=C(c1cccs1)c1cc2c(c(Cl)c1Cl)O[C@@H](C(=O)O)C2` was tested, and the Relative activity was <100%.
